These results are taken from ChEMBL document CHEMBL4602675, “The Marine Natural Product Manzamine A Inhibits Cervical Cancer by Targeting the SIX1 Protein” (J Nat Prod, 2020).

The source made the active and inactive calls. The rule behind the calls is not given here.

The test system of assay [1] is C-33-A. Nature of the assay: Antiproliferative activity against human C33A cells assessed as reduction in cell viability after 48 hrs by CellTiter-Glo assay. The format is functional, cell-based. The gist of the method:
(§1)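 ATP-based luminescent viability readout. Cells were grown in DMEM with 10% FBS, 2 mM L-glutamine and penicillin-streptomycin at 37 °C, 5% CO2. 2 × 10^4 cells/well were seeded, then exposed the next day to 0–40 μM for 24, 48 or 72 h. % viability = 100 × treated/control. IC50 was fitted from a sigmoid dose-response curve. Run at least three times in quadruplicate; mean ± SEM.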

Assay [2] has as its system C-33-A. In words: Induction of apoptosis in human C33A cells assessed as necrotic cells at 4 uM after 24 hrs by Annexin V-FITC/PI double staining based flow cytometric analysis. The assay is classed as functional. A general note: In flow cytometry, cells or beads pass a laser one at a time.
Assay [3] concerns C-33-A. Nature of the assay: Cell cycle arrest in human C33A cells assessed as accumulation at Sub G1 phase at 4 uM after 72 hrs by propidium iodide staining based flow cytometric analysis (reference value: 0.7%). The format is functional. The gist of the method:
(§2)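 Cells in DMEM/10% FBS at 37 °C, 5% CO2 were given 4 μM for 24, 48 or 72 h, with DMSO as control. After trypsinization they were fixed in chilled 70% ethanol on ice for 30 min, treated with RNase A (1 mg/mL) for 30 min at room temperature, and stained with PI (20 μg/mL). At least 10 000 events were read by flow cytometry to give sub-G1, G0/G1, S and G2/M fractions; mean ± SEM.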

In assay [4] the test system is Ca-Ski. Nature of the assay: Cell cycle arrest in human CaSki cells assessed as accumulation at G0/G1 phase at 4 uM after 48 hrs by propidium iodide staining based flow cytometric analysis (reference value: 54.1%). The format is functional. An outline of the steps: as §2
In assay [5] the test system is HeLa. Nature of the assay: Induction of apoptosis in human HeLa cells assessed as early apoptotic cells at 4 uM after 24 hrs by Annexin V-FITC/PI double staining based flow cytometric analysis (reference value: 6.3%). The assay is classed as functional.
For assay [6], the system named is SiHa. Nature of the assay: Induction of apoptosis in human SiHa cells assessed as viable cells at 4 uM after 48 hrs by Annexin V-FITC/PI double staining based flow cytometric analysis (reference value: 93.7%). The format is functional. The following applies: read-out: Activity.
In assay [7] the test system is HeLa. In words: Induction of apoptosis in human HeLa cells assessed as late apoptotic cells at 4 uM after 48 hrs by Annexin V-FITC/PI double staining based flow cytometric analysis (reference value: 4.4%). The format is functional.
Assay [8] concerns C-33-A. In words: Cell cycle arrest in human C33A cells assessed as accumulation at G2/M phase at 4 uM after 48 hrs by propidium iodide staining based flow cytometric analysis (reference value: 26.7%). The format is functional. An outline of the steps:
as §2

Assay [9] deals with Protein E6 (Human papillomavirus 16) (UniProt P03126). Nature of the assay: Inhibition of Human papillomavirus type16 derived E6 in human SiHa cells assessed as increase in p21 protein expression at 2 to 4 uM after 48 hrs by Western blot analysis. The assay is classed as cell-based. The gist of the method:
(§3)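 Cells were seeded at 1 × 10^6 per 100 mm dish and treated next day with 2 or 4 μM for 48 h. They were trypsinised, PBS-washed and lysed in RIPA with protease inhibitors. Equal protein was run on SDS-PAGE and transferred to PVDF. Primary antibodies were used at 1:500, with BSA 3% for blocking and antibodies for CK2α, Rb and pRb, otherwise 5% milk in TBST. HRP secondary at 1:2000, chemiluminescence detection.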
A general note: In western blotting, separated proteins are transferred to a membrane and probed.

Assay [10] has as its system HeLa. In words: Induction of apoptosis in human HeLa cells assessed as early apoptotic cells at 4 uM after 48 hrs by Annexin V-FITC/PI double staining based flow cytometric analysis (reference value: 10.7%). The format is functional.
For assay [11], the system named is SiHa. In words: Induction of apoptosis in human SiHa cells assessed as late apoptotic cells at 4 uM after 48 hrs by Annexin V-FITC/PI double staining based flow cytometric analysis (reference value: 2.3%). The format is functional.
Assay [12] has as its system SiHa. In words: Cell cycle arrest in human SiHa cells assessed as accumulation at G0/G1 phase at 4 uM after 72 hrs by propidium iodide staining based flow cytometric analysis (reference value: 72.8%). The format is functional. The gist of the method:
as §2

In assay [13] the target is T1, Homeobox protein SIX1 (Homo sapiens) (UniProt Q15475).
T1 sequence (whole entry): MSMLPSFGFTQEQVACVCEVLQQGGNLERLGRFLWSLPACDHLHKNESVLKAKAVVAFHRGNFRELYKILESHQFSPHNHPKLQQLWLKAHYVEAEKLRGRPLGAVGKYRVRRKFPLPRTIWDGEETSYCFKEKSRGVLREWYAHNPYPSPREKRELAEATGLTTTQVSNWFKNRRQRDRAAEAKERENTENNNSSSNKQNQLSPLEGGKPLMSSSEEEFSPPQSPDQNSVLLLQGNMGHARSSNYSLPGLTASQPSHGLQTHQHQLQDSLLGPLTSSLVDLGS
Nature of the assay: Inhibition of SIX1 in human HeLa cells at 2 to 4 uM after 48 hrs by Western blot analysis. The assay is classed as cell-based. An outline of the steps: as §3

Assay [14] has as its target Casein kinase II subunit alpha (Homo sapiens) (UniProt P68400). In words: Inhibition of CK2alpha in human HeLa cells at 2 to 4 uM after 48 hrs by Western blot analysis. The assay is classed as cell-based. An outline of the steps:
as §3

Assay [15] relates to SiHa. In words: Antiproliferative activity against human SiHa cells assessed as reduction in cell viability after 24 hrs by CellTiter-Glo assay. The assay is classed as functional, cell-based. An outline of the steps: as §1
(In ATP-based viability assays light output follows the ATP content of the culture.)

Assay [16] addresses T1, Homeobox protein SIX1 (Homo sapiens). In words: Potency index, ratio for inhibition activity of apigenin to test compound for inhibition of SIX1 in human HeLa cells after 48 hrs by Western blot analysis. The assay is classed as cell-based. An outline of the steps: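 Cells plated at 1 × 10^6 per 100 mm dish and treated next day for 48 h with test compound (2 or 4 μM) or apigenin (10, 20 or 40 μM). RIPA lysates with protease inhibitors; equal protein loaded for SDS-PAGE, then PVDF transfer. Blocked in 5% milk/TBST (3% BSA for CK2α); anti-SIX1 or anti-CK2α 1:500, HRP secondary 1:2000; chemiluminescent detection.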

In assay [17] the test system is SiHa. Nature of the assay: Induction of apoptosis in human SiHa cells assessed as early apoptotic cells at 4 uM after 48 hrs by Annexin V-FITC/PI double staining based flow cytometric analysis (reference value: 2.4%). The format is functional.
The target in assay [18] is Casein kinase II subunit alpha (Homo sapiens) (UniProt P68400). In words: Inhibition of CK2alpha in human CaSki cells at 2 to 4 uM after 48 hrs by Western blot analysis. The format is cell-based. As to conditions: Ca-Ski. An outline of the steps: as §3
Casein kinase II subunit alpha (Homo sapiens), sequence (P68400 whole entry, looked up): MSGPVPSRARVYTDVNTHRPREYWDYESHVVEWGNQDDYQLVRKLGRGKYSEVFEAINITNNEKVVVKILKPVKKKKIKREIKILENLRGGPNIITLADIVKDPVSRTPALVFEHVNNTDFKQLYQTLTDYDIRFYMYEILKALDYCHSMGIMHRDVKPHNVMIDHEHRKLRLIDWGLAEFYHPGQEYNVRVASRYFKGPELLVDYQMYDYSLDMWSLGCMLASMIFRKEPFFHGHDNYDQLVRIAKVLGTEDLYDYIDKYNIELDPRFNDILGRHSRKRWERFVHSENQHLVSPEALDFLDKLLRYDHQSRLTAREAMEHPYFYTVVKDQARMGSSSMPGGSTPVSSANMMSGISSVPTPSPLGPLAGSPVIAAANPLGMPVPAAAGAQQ
Assay [19] concerns the target T1, Homeobox protein SIX1 (Homo sapiens). In words: Inhibition of SIX1 in human CaSki cells at 2 to 4 uM after 48 hrs by Western blot analysis. As to conditions: Ca-Ski. The format is cell-based. The gist of the method:
as §3

In assay [20] the test system is C-33-A. In words: Cell cycle arrest in human C33A cells assessed as accumulation at Sub G1 phase at 4 uM after 48 hrs by propidium iodide staining based flow cytometric analysis (reference value: 0.8%). The format is functional. The gist of the method:
as §2

In assay [21] the test system is Ca-Ski. Nature of the assay: Antiproliferative activity against human CaSki cells assessed as reduction in cell viability after 48 hrs by CellTiter-Glo assay. The assay is classed as functional, cell-based. An outline of the steps: as §1
For assay [22], the target named is T2, Protein E7 (Human papillomavirus 16) (UniProt P03129).
T2 sequence (whole entry): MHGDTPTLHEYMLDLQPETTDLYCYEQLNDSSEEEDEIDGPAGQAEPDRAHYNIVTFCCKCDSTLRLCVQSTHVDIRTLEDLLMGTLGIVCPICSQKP
Nature of the assay: Inhibition of Human papillomavirus type16 derived E7 in human CaSki cells assessed as decrease in cyclin-D1 protein expression at 2 to 4 uM after 48 hrs by Western blot analysis. The assay is classed as cell-based. The following applies: Ca-Ski. An outline of the steps:
as §3

Assay [23] relates to C-33-A. Nature of the assay: Cell cycle arrest in human C33A cells assessed as accumulation at G2/M phase at 4 uM after 24 hrs by propidium iodide staining based flow cytometric analysis (reference value: 26.2%). The assay is classed as functional. The gist of the method:
as §2

For assay [24], the system named is C-33-A. In words: Antiproliferative activity against human C33A cells assessed as reduction in cell viability after 72 hrs by CellTiter-Glo assay. The assay is classed as functional, cell-based. An outline of the steps: as §1

Protein E6 (Human papillomavirus 16), sequence (P03126 whole entry): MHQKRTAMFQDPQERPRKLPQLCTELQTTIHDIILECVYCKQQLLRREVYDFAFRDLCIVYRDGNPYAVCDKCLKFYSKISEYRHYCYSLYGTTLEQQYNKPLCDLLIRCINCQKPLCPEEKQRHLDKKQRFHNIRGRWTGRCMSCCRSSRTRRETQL

Consider `O[C@]12C=C(c3nccc4c3[nH]c3ccccc34)[C@@H]3CCN(CCCC/C=C\CC1)C[C@@]31C[C@@H]3/C=C\CCCCN3[C@H]12` [MANZAMINE A], for which the IC50 in the assay with C-33-A [1] was determined as 2.1 µM; with SiHa [15], 19.9 µM; in the assay on Ca-Ski [21], 19.9 µM; with C-33-A [24], 1.6 µM. The Activity in the assay on C-33-A [2] is 6.3%; in the assay with C-33-A [3] it was 31.3%; with Ca-Ski [4], 82.4%; in the assay on HeLa [5], 10.5%; with HeLa [7] it was 14.1%; in the assay with C-33-A [8], 18.3%. Further, the Activity in the assay on HeLa [10] amounted to 59%; in the assay on SiHa [11], 4.2%; in the assay with SiHa [12], 78.6%; with SiHa [17] it was 27%; with C-33-A [20], 19.2%; with C-33-A [23], 24.6%. Also, the viability at 4 µM in the assay on SiHa [6] turned out to be 66.4%. Further, the inhibition entry in assay [9], in [13], in assay [14], in assay [18], in assay [19] and in assay [22] was “Active” throughout. For the same molecule, the Ratio in assay [16] turned out to be 10.

Broadly, the IC50 is the point on the concentration scale where inhibition reaches its midpoint.
